Data published in ChEMBL document CHEMBL4513216, “Probing the Open Global Health Chemical Diversity Library for Multistage-Active Starting Points for Next-Generation Antimalarials” (ACS Infect Dis, 2020).

Assay: Toxicity liver stage against HepG2, at 10uM
Type: cell-based
Design: test concentration 10 uM, cell line HepG2-A16-CD81EGFP
Details: human, HepG2-A16-CD81EGFP cells; read-out: INHIBITION
Procedure, shortened: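 Uninfected HepG2-A16-CD81EGFP cells, 3 × 10^3 per well, 1536-well, plated on prespotted compound at 10 μM final, parasite-free screening media added to match infected plates; puromycin 10 μM positive, DMSO 0.5% negative; run in parallel with 48 h PbLuc assay at 37 °C, 5% CO2; viability by CellTiter-Glo luminescence, normalized to controls.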

Structure (SMILES)	cytotoxicity at 10 µM [%]
CCS(=O)(=O)N1CCc2ccc(NC(=O)Nc3cccc(F)c3)cc21	38.4
CC1=C(C#N)C(=O)N(C)C(=O)/C1=C\C1=Cc2ccccc2OC1	-39.4
Cc1nc(NC(=O)c2c(-n3cnnn3)sc3c2CCCC3)sc1C	2.03
Cc1cnc(NC(=O)c2csc(NC3CCCC3)n2)s1	45.8
CCCc1cc(=O)[nH]c(-n2nc(C3CC3)cc2N)n1	31.3
CC(C)c1cc(=O)[nH]c(-n2nc(C3CC3)cc2N)n1	33.9
Cc1cs/c(=N/C(=O)c2csc(NCC(C)C)n2)[nH]1	22.9
Cc1[nH]/c(=N\C(=O)c2csc(NCC(C)C)n2)sc1C	47.4
Cc1cc(CN2CCc3nc(N4CCOCC4)nc(O)c3CC2)c(C)s1	6.3
CC(C)(C)n1nnnc1CN(Cc1ccccc1)Cc1ccccc1Cl	8.56
Cn1cncc1CN1CCCC1c1cncc(Oc2ccc(Cl)cc2)n1 (centres undefined)	11
COc1ccc(CN2CCOC(CCc3ccnc(N)c3)C2)cc1 (centres undefined)	13.3
CN(C)S(=O)(=O)N1CCCC(c2cccc(Cc3ccc(F)cc3)n2)C1 (centres undefined)	38.9
COC1CCN(c2ccc(NC(=O)C3CC3)cc2C(F)(F)F)CC1	39.5
Cc1cnn(C2CN(c3ccccc3S(=O)(=O)C(F)(F)F)C2)c1	11.5
Cc1cnn(CC(C)NCc2cc(=O)n3ccccc3n2)c1 (centres undefined)	-5.3
Cc1c(Cl)cccc1OCC(=O)NC1(C#N)CCSC1 (centres undefined)	37.8
Cc1sc(NC(=O)CN2CCCC(c3ncc[nH]3)C2)c(C)c1C (centres undefined)	28.1
COCCN(CCOC)C(=O)c1cnn(C)c1C	-149
CCN(CC(C)C#N)C(=O)CNc1ccc(C(N)=O)c(C)c1 (centres undefined)	8.54
COc1cc(C(=O)NS(=O)(=O)c2cc(Cl)sc2Cl)ccc1OC(F)F	-13.9
CC(C)Oc1ccc(NCc2ccc([S+](C)[O-])cc2)c(F)c1 (centres undefined)	22.4

Structure (SMILES)	cytotoxicity at 10 µM [%]
COc1cc2c(nn1)CCN(Cc1nnc(Cc3ccccc3)o1)C2	4.25
CCCn1nc2c(cc1=O)CN(c1ncnc3ccsc13)CC2	49.5
Cc1ccc(N2CCCN(C(=O)c3cn(C)c4ccccc34)CC2)nn1	-9.53
N#Cc1c(Cl)nsc1NCc1cccnc1OCC(F)(F)F	25.5
Cc1ccsc1C(=O)Nc1ccc(N2CCC(O)CC2)c(C#N)c1	33.2
CCc1nc(CNc2cc(Cl)ccc2OCC2CCCO2)no1 (centres undefined)	8.84
COc1ccccc1C1(CNc2nnc(C)c(C)c2C#N)CCCC1	34.4
CN(Cc1noc(C(C)(C)C)n1)Cc1ccccc1N1CCCCC1	-4.73
NC(=O)c1ccc(N2CCCCC2)c(NC(=O)c2cc(F)ccc2F)c1	7.57
O=C(C1CC1)N1CCC(Oc2ccccc2Cl)CC1	25.6
Brc1ccc(-c2nnc(CN(Cc3cccs3)CC3CCCO3)o2)s1 (centres undefined)	23.2
CCn1nc2c(cc1=O)CN(c1ncnc3ccsc13)CC2	49.6
CC(C)n1nc2c(cc1=O)CN(c1ncnc3ccccc13)CC2	52.2
Cc1cn2c(n1)C(CNCC1=Cc3ccccc3OC1)CCC2 (centres undefined)	27.7
Cc1nc(C)c(C(=O)NCc2nc3cccc(C)c3n2C)o1	40.1
Cc1ccc(-c2nc(CSCCC(=O)NC(N)=O)co2)c(C)c1	-6.4
Cc1cc(C2CCCN(CCc3ccc4c(c3)CCO4)C2)n[nH]1 (centres undefined)	-7.66
CNC(=O)c1cccnc1N1CCC(Oc2ccc(F)cc2)CC1	3.41
Cc1cc(CNc2ccnn2CC(C)C)ccc1-n1cncn1	24
O=C(c1ccc(Br)o1)N1CCN(Cc2ccc(OC(F)(F)F)cc2)CC1	21.7
COc1cc(N2CCC3(CC2)CN(CCO)c2ccccc23)ncn1	19.7
Cn1cc(CN2CCc3ccc(=O)n(CC4CC4)c3CC2)cn1	3.24

Structure (SMILES)	cytotoxicity at 10 µM [%]
COC[C@@]12CCO[C@@H]1CCN(C(=O)C1CC(F)(F)C1)C2	-97.4
Cc1ccc(C(=O)N2CCc3c(COCC4CC4)cncc3C2)o1	-74.2
CCCn1cc(-c2ccnc(NC3CCc4ccccc4C3)n2)c(C)n1 (centres undefined)	81.3
OCC1(Cc2ccccc2F)CCCN(c2ccc3ccccc3n2)C1 (centres undefined)	22.7
Cc1cnc(C)c(Oc2ccc(Cl)c(CN3CCCC3)c2Cl)n1	2.61
Cc1nnc(CN2C[C@H](NC(=O)C3CCOCC3)[C@@H](C(C)C)C2)s1	-3.41
CN1CCN(CCc2ncnn2-c2ccc3c(c2)OCO3)CC1	-0.00326
CNc1nc(C)cc(NCc2cc(C)cc3c(C)c(C)[nH]c23)n1	-30.2
CCS(=O)(=O)NCc1cccnc1N1CCCC(O)C1 (centres undefined)	1.91
Cc1nc(N)ncc1C(=O)N1CCCC(CCc2ccc(F)cc2)C1 (centres undefined)	-8.3
Cc1ncnc(N2CCCN(c3nc4ccccc4s3)CC2)c1C	55.5
Fc1ccc(N2CCCN(c3ccc(Cn4ccnc4)cn3)CC2)cc1	26.2
CN(C)CC1(O)CCCN(C(=O)Cn2ccc3ccccc32)CC1 (centres undefined)	-1.96
O=C(O)CSc1nnc(-c2cn[nH]c2)n1-c1ccccc1C(F)(F)F	1.2
CCc1cnc(N)nc1NC(C)c1ccc(C)c(C)c1 (centres undefined)	21.3
COc1ccc(CN(CC2CCCO2)c2nc3c(s2)c(C)nn3C)cc1 (centres undefined)	11.4
Cc1nc2c(c(NCC(O)C(F)(F)F)n1)CCNCC2 (centres undefined)	5.37
Cn1ncnc1-c1ccnc(NCCCc2ccncc2)n1	-1.41
COc1cc(Oc2ncccc2C(F)(F)F)ccc1CN1CCCC1	38.8
OC1CCN(c2ccnc(NCCc3ccccc3Cl)n2)C1 (centres undefined)	39.3
Cc1cc2c(N3CCC(N(C)Cc4nccs4)CC3)ncnc2s1	45
COc1cccc(C2CCN(c3ccc4cc[nH]c4n3)C2)c1OC (centres undefined)	50.2

Structure (SMILES)	cytotoxicity at 10 µM [%]
CN1CC2(CCN(C(=O)c3ccc4c(=O)n(C)cnc4c3)C2)OC1=O (centres undefined)	2.41
Cc1c(CN2CCCC(C(=O)c3ccc(C(C)(C)C)cc3)C2)cnn1C (centres undefined)	10.4
NCC1Cc2cccc(-c3nccc(N4CCC(O)CC4)n3)c2O1 (centres undefined)	-14.9
N[C@@H]1c2ccccc2C2(CCN(c3cccc(C(F)(F)F)n3)CC2)[C@H]1O	0.243
Cc1noc(-c2ccnc(Oc3ccc(CN4CCCC4)cc3F)c2)n1	15.7
Cc1ccc(CN2CCN(C(=O)c3ccc(Br)o3)CC2)cc1	1.16
Cc1sc2nc(CCN)nc(N3CC(N4CCCCC4)C3)c2c1C	-21.9
CCC(NC(=O)C1CCN(S(C)(=O)=O)CC1)c1ccc(C)cc1C (centres undefined)	-10.6
O=C1CC(c2ccc3c(c2)OCO3)c2cnn(C3CCCC3)c2N1 (centres undefined)	24.3
CCCn1cc(S(=O)(=O)N[C@H]2CN(CCO)C[C@@H]2C2CC2)cn1	-11.3
NC(=O)CCn1cc(CNCCCc2ccccc2O)c2ccccc21	8.92
OCC1CCCCN1c1ccc(-c2nc(-c3ccccc3F)no2)cn1 (centres undefined)	51.2
Cc1cc(SCC(=O)O)nc2nn(CC(F)F)c(C)c12	45.5
Cc1cccc(-c2noc(CN3CC(n4cc(C)cn4)C3)n2)c1	-8.8
Cc1noc(NC(=O)c2ccc(OC(F)(F)F)cc2)n1	33.5
Cc1noc(NC(=O)c2ccc(Br)cc2)n1	32.9
CC(C)Cc1ccc(S(=O)(=O)Nc2ccc(=O)n(C)c2)cc1	46.3
c1cnc(-c2nc(CN3CCOC(Cn4cncn4)C3)cs2)nc1 (centres undefined)	-15.2
Cc1nc2cc(C3CCN(Cc4cccc(F)c4F)C3)nn2c(O)c1C (centres undefined)	0.333
Cc1ccc(CN(Cc2ncc[nH]2)C2CC(C)(C)NC(C)(C)C2)o1	-15.2
Cc1ccc(N(CC(=O)c2ccc(Br)cc2)C2=NCCCCC2)cc1	36.5
Cc1ccc(CN(CCCn2ccnc2)Cc2c(F)cccc2F)s1	2.76

Structure (SMILES)	cytotoxicity at 10 µM [%]
COc1ccc(F)c(CN(CCCn2ccnc2)Cc2ccc(C)s2)c1	-7.14
COc1ccc(C)cc1CN1CCC(c2cc3ncccc3cn2)CC1	20.5
CN1CCC2(COCCN(Cc3cccc(C#N)c3)C2)C1 (centres undefined)	0.0422
COCCNC(=O)C1CN(Cc2ccncc2)Cc2ccnn2C1 (centres undefined)	-83
Clc1ccc(-c2ccc(C3CNCCO3)nc2)cc1 (centres undefined)	-5.86
Cn1ccnc1CN1CCC2(CC1)CN(c1ccccn1)CCO2	-0.335
CN(C)C[C@]12COC[C@H]1CN(Cc1ccccn1)C2	5.89
O=C([C@H]1C[C@H]2OCC[C@H]2N(Cc2ccoc2)C1)N1CCCCO1	-73.2
COc1ccc(CN2CCO[C@H]3[C@H](OCc4ccncc4)CC[C@@H]32)cc1	-30.9
CCS(=O)(=O)N1CCc2c(CN3CCOCC3)cncc2C1	4.35
COc1cc(N2CCC3(CCN(Cc4nccs4)CC3)C2)ncn1	-36
Cc1ccc(CN2CC[C@@H]3[C@@H]2CCN3C(=O)Cc2cccs2)o1	-119
Cc1nc(CN2CCN3C[C@H](Oc4cncnc4)C[C@H]3C2)cs1	-81.4
Fc1cccc(N2CCCC3(CN(Cc4nccs4)CCO3)C2)c1 (centres undefined)	-58.2
COc1cc(N2CCC3(CCN(Cc4csc(C)n4)C3=O)C2)ncn1 (centres undefined)	-104
Cc1noc(C)c1CN1CCC[C@]2(C[C@@H](Oc3ccccn3)CO2)C1	-67.1
Cc1cc(CN2C[C@@H]3CN(C(=O)c4cccn4C)CCO[C@@H]3C2)no1	-148
Cc1nc([C@H]2C[C@@H]3CCN(Cc4scnc4C)C[C@H]3O2)no1	-129
O=C1CC(c2ccncc2)C2(CCN(CCc3ccccc3)CC2)N1 (centres undefined)	-1.58
Cc1cnc(N2CCc3c(CNc4ccnc(C)n4)cncc3C2)nc1	-39.1
FC1(F)CCN(Cc2ccncc2)CC12CCN(c1cccnc1)C2 (centres undefined)	-94.8
